Bioassay records as filed in PubChem BioAssay.
GSTO1 counter = inhibitors of recombinant GSTO1, primary screen, counter-screen for RBBP9 inhibitor project, biochemical, fluorescence polarization; Glutathione S-transferase omega-1 (Homo sapiens), P78417; activity-based probe fluorescence polarization; inhibition, % at 5.96 µM; 300,000 compounds, 1.1% hits; AID 1974, 2009;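 active = inhibition above the campaign mean inhibition plus 3 SD, cut at about 35% in these data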;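 note: 0% = GSTO1-1 with DMSO and 100% = wells lacking GSTO1-1 enzyme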
Target sequence (P78417 whole entry, looked up): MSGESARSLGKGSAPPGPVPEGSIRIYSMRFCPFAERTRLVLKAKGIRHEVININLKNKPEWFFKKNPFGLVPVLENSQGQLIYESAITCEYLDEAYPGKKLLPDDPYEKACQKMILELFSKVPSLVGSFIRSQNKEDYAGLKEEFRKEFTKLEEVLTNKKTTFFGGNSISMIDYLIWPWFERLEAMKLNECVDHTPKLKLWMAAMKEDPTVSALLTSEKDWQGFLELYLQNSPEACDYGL
UBC9 SUMO inh = inhibitors of in vitro SUMOylation cascade, primary screen, biochemical, HTRF, uHTS. SUMO-conjugating enzyme UBC9 (Homo sapiens), P63279. HTRF SUMOylation assay, SAE1/SAE2 + UBC9. inhibition, % at 35 µM. 290,000 compounds, 0.36% hits. AID 2006, 2009; in the data active = inhibition above about 50%, passing the limit was not always enough; inconclusive = no clear call, values can overlap the other calls
TDP2 inh = human TDP2 enzyme inhibitors, primary screen, biochemical, epi absorbance, recombinant enzyme | AID 720702, 2013 | inhibition, % at 12.8 µM | T5PNP hydrolysis, p-nitrophenol absorbance 415 nm | 370,000 compounds, 0.34% hits;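 active = inhibition above the mean of all tested compounds plus 3 SD, set per campaign, cut at about 25% in these data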;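 note: 0% = DMSO with enzyme and 100% = buffer with substrate but no TDP2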
Target sequence (O95551 whole entry, looked up): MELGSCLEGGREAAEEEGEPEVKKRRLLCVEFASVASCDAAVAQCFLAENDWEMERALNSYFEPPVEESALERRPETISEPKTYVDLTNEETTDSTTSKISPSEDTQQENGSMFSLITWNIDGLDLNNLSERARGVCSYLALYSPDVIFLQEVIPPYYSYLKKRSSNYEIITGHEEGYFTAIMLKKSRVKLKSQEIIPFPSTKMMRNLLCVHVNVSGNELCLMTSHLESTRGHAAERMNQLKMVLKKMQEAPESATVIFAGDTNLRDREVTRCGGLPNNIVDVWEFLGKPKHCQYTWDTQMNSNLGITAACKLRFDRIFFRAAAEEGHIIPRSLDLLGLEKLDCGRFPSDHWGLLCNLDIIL
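System – recombinant human TDP2 · Amount – 120 nM TDP2 per well · Buffer or medium – Mg2+-containing Tris-HCl buffer, pH 7.5 · Reagent – T5PNP substrate, 5 mM · Dosing – 12.8 µM single point, 1% DMSO · Incubation – 2 h at 37 °C · Measured by – epi absorbance · Read-out basis – percent inhibition · Benchmarks – high control without enzyme, low control DMSO plus TDP2 · Repeats – singlicate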
PAD4 FP inh = human PAD4 inhibitors, primary screen, biochemical, fluorescence polarization, 1536-well format; AID 485272, 2010; recombinant PAD4, RCA probe fluorescence polarization; inhibition, % at 6.36 µM; 330,000 compounds, 0.41% hits; Protein-arginine deiminase type-4 (Homo sapiens), Q9UM07;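 active = percent inhibition above a cutoff equal to the mean of all tested compounds plus 3 SD, cut at about 15% in these data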;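 note: 0% = PAD4 with RCA probe and DMSO and 100% = probe without PAD4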
JMJD2C inh = inhibitors of GASC-1 histone demethylase, primary screen, biochemical, fluorescence, DELFIA europium. AID 2099, 2009. GST-JMJD2C(1-420) H3K9me3 demethylation. inhibition, % at 2.35 µM. 330,000 compounds, 0.069% hits;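 active = more than half of a compound's replicate wells show inhibition beyond 50%, single wells judged on their own value; inconclusive = some, but no more than half, of replicates pass 50% inhibition; inactive = no replicate passes 50% inhibition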;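 note: signal counts dimethyl H3K9 product captured on neutravidin plate; 0% = median of DMSO wells and 100% = 0.3 times that DMSO median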
Apaf-1 inh = inhibitors of human Apaf-1 apoptosome, primary screen, biochemical, DEVD-Rh110 fluorescence, uHTS. reconstituted apoptosome caspase-3 activity. AID 489030, 2010. inhibition, % at 20 µM. 330,000 compounds, 0.71% hits; active = inhibition of at least 40% at 20 µM;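 note: plate controls were DMSO wells for no effect and DEVD-CHO caspase inhibitor wells for full effect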
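Assay system – apoptosome proteins · Medium – Hepes buffer, pH 7.5 · Also added – cytochrome c with DEVD-Rh110 · Timing – 30 min compound preincubation, 50 min activation, room temperature · Detection – Rh110 fluorescence, excitation 480 nm, emission 540 nm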
GSTO1 confirm = GSTO1 inhibitor hit confirmation, counter-screen for RBBP9 inhibitor project, biochemical, fluorescence polarization, triplicate; shares compounds with GSTO1 counter; recombinant GSTO1, probe fluorescence polarization; inhibition, % at 5.96 µM; 2,400 compounds, 54% hits;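 active = inhibition above the primary screen's cutoff, its mean inhibition plus 3 SD, cut at about 35% in these data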;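 note: loss of polarization as inhibitors block binding of rhodamine sulfonate ester activity probe; 0% = GSTO1 with DMSO and 100% = wells lacking GSTO1 enzyme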
* = called active by the depositor; ! = not active in a repeat. The list is not random: actives were taken first. Their share in the collection is about 1.6%.

What do the screens show for `Cc1ccc(C(=O)c2coc3cc([N+](=O)[O-])c(O)c([N+](=O)[O-])c23)cc1`?
GSTO1 counter: 38*; UBC9 SUMO inh: 15; TDP2 inh: 7; PAD4 FP inh: 1; JMJD2C inh: -5; Apaf-1 inh: 19; GSTO1 confirm: 19

Results for Cc1ccc[n+](-c2nc3ccccc3nc2C(=C=[N-])C#N)c1 ?
GSTO1 counter: 62*; UBC9 SUMO inh: 31; TDP2 inh: 2; PAD4 FP inh: -20; JMJD2C inh: -9; Apaf-1 inh: 2; GSTO1 confirm: 36*!

Results for O=S(=O)(c1ccccc1)c1cc(O)ccc1O ?
GSTO1 counter: 64*; UBC9 SUMO inh: 11; TDP2 inh: 7; PAD4 FP inh: 2; JMJD2C inh: -8; Apaf-1 inh: -1; GSTO1 confirm: 9

Results for CN1CCN(c2ccccc2NC(=O)c2ccc(-c3ccc(Br)cc3)o2)CC1 ?
GSTO1 counter: 4; UBC9 SUMO inh: -10; PAD4 FP inh: -8; JMJD2C inh: 5; Apaf-1 inh: 16

What do the screens show for `Cn1c(N)c(C(=O)CCc2ccccc2)c(=O)n(C)c1=O`?
TDP2 inh: -1

What do the screens show for `Cc1cc(C)c[n+](-c2nc3ccccc3nc2C(=C=[N-])C#N)c1`?
GSTO1 counter: 45*; UBC9 SUMO inh: 11; TDP2 inh: 0; PAD4 FP inh: 1; JMJD2C inh: 6; Apaf-1 inh: 8; GSTO1 confirm: 29

How did CC(C)C1=CC2=CCC3C(C)(C(=O)O)CCCC3(C)C2CC1 (stereo not drawn) (tested in a mixture with another compound) do in these assays?
GSTO1 counter: 39*; UBC9 SUMO inh: -1; PAD4 FP inh: 6; JMJD2C inh: 8; Apaf-1 inh: 16; GSTO1 confirm: 34

How did O=S1(=O)c2ccc(N3CC[C@H](O)C3)cc2O[C@H]2CCN1C2 do in these assays?
TDP2 inh: -1

How did COC(=O)[C@H](CC(C)C)N(CCCc1cn(Cc2ccc(C)cc2)nn1)S(=O)(=O)c1ccc(F)cc1Br do in these assays?
TDP2 inh: -4

What do the screens show for `COc1ccc(CCn2c(NN)nc3c2c(=O)[nH]c(=O)n3C)cc1`?
GSTO1 counter: 41*; UBC9 SUMO inh: 2; TDP2 inh: 2; PAD4 FP inh: -4; JMJD2C inh: -3; Apaf-1 inh: -32; GSTO1 confirm: 8

What do the screens show for `COc1ccc(C(=O)C2(C(=O)Nc3cc(C)cc(C)c3)CC(c3ccccc3C(F)(F)F)=NO2)cc1` (stereo not drawn)?
TDP2 inh: 0

Results for CCNc1nc(NCC)nc(N/N=C/c2ccc(O)c(O)c2)n1 ?
GSTO1 counter: 38*; UBC9 SUMO inh: 9; TDP2 inh: -3; PAD4 FP inh: -1; JMJD2C inh: -3; Apaf-1 inh: 5; GSTO1 confirm: 1

How did COCO[C@@H]1CC(CO)=C[C@H]2OCO[C@H]21 do in these assays?
TDP2 inh: 9

Results for COc1cc(/C=N/NS(=O)(=O)c2ccc(C(C)(C)C)cc2)cc([N+](=O)[O-])c1O ?
GSTO1 counter: 50*; UBC9 SUMO inh: 4; TDP2 inh: -13; PAD4 FP inh: -1; JMJD2C inh: 4; Apaf-1 inh: -2; GSTO1 confirm: 64*

Results for Nc1c(C(=O)Nc2ccccc2F)sc2nc(-c3cccnc3)ccc12 ?
GSTO1 counter: -2; UBC9 SUMO inh: 2; TDP2 inh: 2; PAD4 FP inh: 5; JMJD2C inh: -15; Apaf-1 inh: 2

How did O=C(CCCN1C(=O)/C(=C/c2ccco2)SC1=S)Nc1ccccc1C(=O)O do in these assays?
GSTO1 counter: 15; UBC9 SUMO inh: 68; TDP2 inh: 10; PAD4 FP inh: -12; JMJD2C inh: 2; Apaf-1 inh: 0

What do the screens show for `Cc1cc2ccccc2c(=O)[nH]1`?
GSTO1 counter: -3; UBC9 SUMO inh: 4; TDP2 inh: 14; PAD4 FP inh: -5; JMJD2C inh: 6; Apaf-1 inh: -18

What do the screens show for `COC(=O)C1Cc2ccccc2CN1C(=O)CCl` (stereo not drawn)?
GSTO1 counter: 90*; UBC9 SUMO inh: 7; TDP2 inh: 6; PAD4 FP inh: -5; JMJD2C inh: -26; Apaf-1 inh: -11; GSTO1 confirm: 99*

How did O=c1oc2cc(O)ccc2c2oc3cc(O)ccc3c12 do in these assays?
GSTO1 counter: 39*; UBC9 SUMO inh: 36; TDP2 inh: 6; PAD4 FP inh: -5; JMJD2C inh: -41; Apaf-1 inh: -41; GSTO1 confirm: 49*

What do the screens show for `CCCCn1c(N)c(N(CCOC)C(=O)C(C)N2C(=O)c3ccccc3C2=O)c(=O)[nH]c1=O` (stereo not drawn)?
GSTO1 counter: 67*; TDP2 inh: 0; PAD4 FP inh: 1; JMJD2C inh: -6; Apaf-1 inh: -4; GSTO1 confirm: 9

How did Nc1ccc(S(=O)(=O)c2ccc(Cl)cc2)cc1 do in these assays?
GSTO1 counter: -3; UBC9 SUMO inh: 3; TDP2 inh: -3; PAD4 FP inh: 2; JMJD2C inh: -1; Apaf-1 inh: -12

How did C=C(C)c1cccc(C(C)(C)NC(=O)Nc2ncccn2)c1 do in these assays?
GSTO1 counter: 39*; UBC9 SUMO inh: -2; TDP2 inh: -31; PAD4 FP inh: -2; JMJD2C inh: -1; Apaf-1 inh: 12; GSTO1 confirm: 21

What do the screens show for `CC(=O)NC1CCCCN(Cc2cccc(F)c2)C1=O` (stereo not drawn)?
TDP2 inh: 8

How did CCOc1ccc2nc(N3C(=O)/C(=C/c4ccccc4)NC3=S)sc2c1 do in these assays?
GSTO1 counter: 59*; UBC9 SUMO inh: -39; TDP2 inh: -7; PAD4 FP inh: 3; JMJD2C inh: 0; Apaf-1 inh: 10; GSTO1 confirm: 55*
